Reference: publication PMC2758331 (Biochemistry, 2009)

Assays:
actin = actin (Oryctolagus cuniculus, UniProt P68135); experiment: spontaneous polymerization of actin alone; type: biochemical; details: concentrations up to 50 μM
mDia1-FH2 [1] = molecular target: T1, mDia1-FH2 (Mus musculus, UniProt O08808); experiment: pyrene-actin polymerization assay, actin assembly by mDia1-FH2; type: biochemical
Outline: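 Recombinant mouse mDia1 FH2 domain (aa 748–1175) at 2.5 nM with 4 μM actin (5% pyrene-labelled), across a range of test compound concentrations. Polymerization followed by pyrene fluorescence (emission 410 nm). Signal corrected for quenching by the test compound. Dose-response curves calculated from the polymerization curves give IC50 and Hill coefficient.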

mDia3-FH2 [2] = molecular target: T2, mDia3-FH2 (Mus musculus, UniProt O70566); experiment: equilibrium dialysis, direct binding to mDia3-FH2
T2 sequence (O70566 625-1025 limits assumed): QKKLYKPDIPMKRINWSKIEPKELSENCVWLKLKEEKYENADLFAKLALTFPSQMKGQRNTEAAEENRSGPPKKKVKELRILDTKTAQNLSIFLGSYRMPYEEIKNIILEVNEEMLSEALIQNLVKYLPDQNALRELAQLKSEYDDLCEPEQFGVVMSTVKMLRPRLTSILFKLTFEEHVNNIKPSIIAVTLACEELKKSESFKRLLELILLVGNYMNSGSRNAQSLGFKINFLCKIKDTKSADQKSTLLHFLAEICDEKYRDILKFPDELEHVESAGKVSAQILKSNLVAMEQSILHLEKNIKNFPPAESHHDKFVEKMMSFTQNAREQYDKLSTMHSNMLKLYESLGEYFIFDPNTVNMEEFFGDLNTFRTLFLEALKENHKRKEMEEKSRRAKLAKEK

mDia2-FH2 = mDia2-FH2 (Mus musculus, UniProt Q9Z207); experiment: pyrene-actin polymerization assay, actin assembly by mDia2-FH2; type: biochemical; details: potency and Hill coefficients
Chain of mDia2-FH2 (Q9Z207 615-1013 limits assumed): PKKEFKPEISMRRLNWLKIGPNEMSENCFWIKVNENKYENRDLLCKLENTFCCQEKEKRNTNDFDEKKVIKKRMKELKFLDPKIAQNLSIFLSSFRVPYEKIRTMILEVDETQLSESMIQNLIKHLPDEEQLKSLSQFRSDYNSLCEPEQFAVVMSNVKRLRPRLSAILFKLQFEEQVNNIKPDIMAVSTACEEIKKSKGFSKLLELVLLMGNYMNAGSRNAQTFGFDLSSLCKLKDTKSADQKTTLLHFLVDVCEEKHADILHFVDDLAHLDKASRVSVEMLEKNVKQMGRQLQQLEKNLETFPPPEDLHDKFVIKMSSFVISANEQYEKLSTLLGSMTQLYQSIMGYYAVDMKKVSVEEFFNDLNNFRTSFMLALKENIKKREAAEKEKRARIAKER
Outline: (§1)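 Pyrene-actin polymerization (emission read at 410 nm) driven by 2.5 nM mDia2-FH2, 20 nM INF2-(FH1-FH2) or 200 nM FRL1-(FH1-FH2), with the test compound titrated. Fluorescence corrected for compound quenching. Dose-response curves derived from the polymerization traces give IC50 and Hill coefficient.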

FRL1-(FH1-FH2) = molecular target: T3, FRL1-(FH1-FH2) (Mus musculus, UniProt Q9JL26); experiment: pyrene-actin polymerization assay, actin assembly by FRL1; type: biochemical; details: at 50 μM
T3 sequence (Q9JL26 627-1018 limits assumed): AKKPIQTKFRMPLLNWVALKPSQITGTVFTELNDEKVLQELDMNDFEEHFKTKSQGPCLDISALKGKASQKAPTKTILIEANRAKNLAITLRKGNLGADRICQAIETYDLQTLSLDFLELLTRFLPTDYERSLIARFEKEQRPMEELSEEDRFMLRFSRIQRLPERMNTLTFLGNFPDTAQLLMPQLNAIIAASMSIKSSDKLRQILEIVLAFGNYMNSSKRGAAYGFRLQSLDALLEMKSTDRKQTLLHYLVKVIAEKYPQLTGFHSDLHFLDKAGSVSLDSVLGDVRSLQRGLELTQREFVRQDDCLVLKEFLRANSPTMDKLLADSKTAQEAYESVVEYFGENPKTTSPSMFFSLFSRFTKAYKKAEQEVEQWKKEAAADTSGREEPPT
Outline: as §1

mDia3-FH2 [3] = molecular target: T2, mDia3-FH2; experiment: pyrene-actin polymerization assay, actin assembly by mDia3-FH2; type: biochemical; details: at any concentration tested
Outline: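 Pyrene-actin polymerization (emission 410 nm) with mDia3-FH2 in two formats: 10 nM mDia3-FH2 in test compound titrations for dose-response curves (IC50, Hill coefficient), and 2.5 nM mDia3-FH2 with or without 50 μM test compound. Fluorescence corrected for compound quenching.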

mDia1-FH2 [4] = molecular target: T1, mDia1-FH2; experiment: equilibrium dialysis, direct binding to mDia1-FH2
INF2-(FH1-FH2) = INF2-(FH1-FH2) (Mus musculus, UniProt Q0GNC1); experiment: pyrene-actin polymerization assay, actin assembly by INF2; type: biochemical; details: at saturating concentrations
Chain of INF2-(FH1-FH2) (Q0GNC1 589-979 limits assumed): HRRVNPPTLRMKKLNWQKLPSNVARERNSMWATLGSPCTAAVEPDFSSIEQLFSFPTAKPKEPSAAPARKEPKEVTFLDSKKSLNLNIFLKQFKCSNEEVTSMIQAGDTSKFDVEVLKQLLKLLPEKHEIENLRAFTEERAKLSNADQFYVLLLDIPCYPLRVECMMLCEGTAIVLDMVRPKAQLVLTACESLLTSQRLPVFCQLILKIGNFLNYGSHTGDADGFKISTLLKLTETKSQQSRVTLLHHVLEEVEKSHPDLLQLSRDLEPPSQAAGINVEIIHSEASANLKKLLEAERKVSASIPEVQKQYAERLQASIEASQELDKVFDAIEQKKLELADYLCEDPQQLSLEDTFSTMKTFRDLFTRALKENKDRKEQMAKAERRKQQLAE
Outline: as §1

T1 sequence (O08808 748-1175): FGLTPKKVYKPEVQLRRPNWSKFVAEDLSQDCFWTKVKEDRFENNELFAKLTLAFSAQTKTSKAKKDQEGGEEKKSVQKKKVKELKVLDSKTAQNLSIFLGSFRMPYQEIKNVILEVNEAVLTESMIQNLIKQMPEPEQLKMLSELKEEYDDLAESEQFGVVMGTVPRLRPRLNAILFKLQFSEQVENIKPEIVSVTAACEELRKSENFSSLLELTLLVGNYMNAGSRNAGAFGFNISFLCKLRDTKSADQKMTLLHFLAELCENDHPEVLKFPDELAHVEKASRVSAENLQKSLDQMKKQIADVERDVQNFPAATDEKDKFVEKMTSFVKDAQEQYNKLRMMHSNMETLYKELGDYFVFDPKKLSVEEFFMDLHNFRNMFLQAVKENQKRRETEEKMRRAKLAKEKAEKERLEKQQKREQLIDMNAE

O=S(=O)(O)c1cc(O)c2c(N=Nc3c(S(=O)(=O)O)cc4cc(S(=O)(=O)O)cc(O)c4c3O)cc(S(=O)(=O)O)cc2c1 [compound 1, 2-(8-hydroxy-3,6-disulfo-1-naphthylazo)-1,8-dihydroxy-naphthalene-3,6-disulfonic acid]
inhibitory effect toward polymerization of actin alone (actin): Neither 1 nor 2 shows any inhibitory effect
Hill coefficient, inhibition of actin assembly by mDia1-FH2 (mDia1-FH2 [1]): 2.4
IC50 (mDia1-FH2 [1]): 490 nM

Nc1ccc(Br)cc1-c1nc2ccccc2[nH]c1=O [compound 2, 3-(2-amino-5-bromophenyl)-1H-quinoxalin-2-one]
binding to mDia3-FH2 by equilibrium dialysis (mDia3-FH2 [2]): no binding
inhibition of filament assembly by mDia2-FH2 compared with mDia1-FH2 (in words) (mDia2-FH2): comparable
inhibition of FRL1 (FRL1-(FH1-FH2)): incomplete
inhibitory effect toward polymerization of actin alone (actin): Neither 1 nor 2 shows any inhibitory effect
inhibitory activity toward actin assembly by mDia3-FH2 (in words) (mDia3-FH2 [3]): no inhibitory activity
binding to mDia1-FH2 by equilibrium dialysis (mDia1-FH2 [4]): effectively retained 2 in a dose-dependent manner
maximal inhibition of INF2 activity (INF2-(FH1-FH2)): ≤ 75%
Hill coefficient, inhibition of actin assembly by mDia1-FH2 (mDia1-FH2 [1]): 7.6
IC50 (mDia1-FH2 [1]): 2100 nM
